Measurements from ChEMBL document CHEMBL3861953 (J Med Chem, 2016).
In brackets after ≈: the same amount, converted by molar mass. Activity calls are given as the source filed them. No cut-off for these calls is given here.

Columns and labels:
[1] = system: Mycobacterium marinum; assay: Antimycobacterial activity against LuxABCDE expressing Mycobacterium marinum measured after 48 hrs by luminescence based serial dilution assay; assay type: functional
Outline: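 LuxABCDE-expressing M. marinum was grown shaking at 32°C in 7H9 with OADC to OD600 0.8-1. 10^5 bacteria per well were exposed to compounds (submicromolar to submillimolar) in 7H9 with 0.5% v/v DMSO at 32°C. Luminescence was followed for 48 h, with amikacin 10 µM as control. MIC was the lowest concentration giving significant signal reduction versus DMSO control at 48 h.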

[2] = system: Mycobacterium marinum; assay: Antivirulence activity against Mycobacterium marinum assessed as Dictyostelium discoideum phagocytic plaque formation at 10 uM preincubated for 2 to 3 hrs followed by Dictyostelium discoideum addition measured after 5 to 9 days in presence of Klebsiella pneumoniae relative to control; assay type: functional
Outline: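 Mixed lawn of mid-log Mm pellet resuspended in equal volume of overnight non-virulent Kp culture diluted 10-5; 50 µl spread on SM agar containing compound (10 µM), dried 2-3 h, then 103 Dictyostelium cells added. Incubated 5-9 days at 25 °C; phagocytic plaque diameter scored 0-4 versus DMSO control.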

[3] = system: Klebsiella pneumoniae; assay: Toxicity against Klebsiella pneumoniae at 10 uM
[4] = Toxicity against Dictyostelium discoideum at 10 uM
[5] = Inhibition of recombinant Mycobacterium tuberculosis InhA expressed in Escherichia coli Rosetta (DE3) pLysS using 2-trans-decenoyl-N-acetylcyste-amine as substrate in presence of NADH by spectrophotometric method
Outline: (§1)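 His-tagged InhA purified by Ni-chelate then gel filtration. Assay at 25 °C in 30 mM PIPES, 150 mM NaCl, 1 mM EDTA, pH 6.8 with 200 µM trans-2-decenoyl-N-acetylcysteamine, 100 µM NADH, 1 µg enzyme. Initial rate of A340 decrease over 120 s. DMSO 0.1%; triplicates; triclosan positive control.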

[6] = system: Mycobacterium tuberculosis; assay: Inhibition of recombinant Mycobacterium tuberculosis InhA expressed in Escherichia coli Rosetta (DE3) pLysS at 30 uM using 2-trans-decenoyl-N-acetylcyste-amine as substrate measured for 120 sec in presence of NADH by spectrophotometric method; outline: as §1
[7] = system: Enterococcus faecalis; assay: Antimicrobial activity against Enterococcus faecalis ATCC 29212 assessed as inhibition of bacterial growth measured after 24 hrs using p-iodonitrotetrazolium violet by broth dilution method; assay type: functional; conditions: ATCC 29212, 24 h
Outline: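 E. faecalis ATCC 29212 in Mueller-Hinton broth. Compounds were taken up at 2 mg/ml in DMSO (stock) and doubling dilutions were made in MHB. Inoculum was 1-5 × 10^5 final, incubated 37°C for 24 h, with sterility, growth and DMSO solvent controls. Growth was read by reduction of INT (2 mg/ml solution, several hours) to formazan. MIC was the lowest concentration with no red-purple colour or visible turbidity.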

[8] = Mycobacterium marinum, 48 h, read-out: MIC

Structure (SMILES) | MIC [1, 8] [µM] | Activity [2] | Activity [3] | Activity [4] | IC50 [5] [µM] | inhibition [6] | MIC [1] [µM] | MIC [7] [µM]
NCC[C@H](O)C(=O)N[C@@H]1C[C@H](N)[C@@H](O[C@H]2O[C@H](CN)[C@@H](O)[C@H](O)[C@H]2O)[C@H](O)[C@H]1O[C@H]1O[C@H](CO)[C@@H](O)[C@H](N)[C@H]1O [AMIKACIN] | 1.7 (≈ 0.996 µg/mL) | – | – | – | – | – | – | –
O=C(O)[C@H](Cc1c[nH]c2ccccc12)N1C(=O)/C(=C/c2ccc(N(CCCl)CCCl)cc2)SC1=S | 1.82 (≈ 0.998 µg/mL) | Active | Non-Toxic | Non-Toxic | 12.2 | Active | – | –
CN(C)c1ccc(/C=C2\SC(=S)N([C@@H](Cc3c[nH]c4ccccc34)C(=O)O)C2=O)cc1 (stereo in doubt; 12) [listing 1 of 2 here] | – | – | – | – | 28.6 | – | 22.17 (≈ 10 µg/mL) | –
CCCc1ccc(/C=C2\SC(=S)N([C@@H](Cc3c[nH]c4ccccc34)C(=O)O)C2=O)cc1 | 22.2 (≈ 10 µg/mL) | Active | Non-Toxic | Non-Toxic | 13 | Active | – | –
CC(C)C[C@H](C(=O)O)N1C(=O)/C(=C/c2ccc(N(C)C)c3ccccc23)SC1=S | – | – | – | – | – | Active | – | –
CC(C)C[C@@H](C(=O)O)N1C(=O)/C(=C/c2ccc(N(C)C)c3ccccc23)SC1=S | – | – | – | – | – | Active | – | –
O=C(O)[C@H](Cc1c[nH]c2ccccc12)N1C(=O)/C(=C/c2ccc(Cl)cc2Cl)SC1=S | 21 (≈ 10 µg/mL) | Active | Non-Toxic | Non-Toxic | 9.5 | Active | – | –
O=C(O)[C@H](Cc1c[nH]c2ccccc12)N1C(=O)/C(=C/c2c3ccccc3c(Cl)c3ccccc23)SC1=S | 184 (≈ 100 µg/mL) | Active | Non-Toxic | Non-Toxic | 2.9 | Active | – | 0.57 (≈ 0.31 µg/mL)
O=C(O)[C@@H](Cc1c[nH]c2ccccc12)N1C(=O)/C(=C/c2ccc(N(CCCl)CCCl)cc2)SC1=S | 18.3 (≈ 10 µg/mL) | Active | Non-Toxic | Non-Toxic | 15.2 | Active | – | –
Cc1ccc(/C=C2\SC(=S)N([C@H](Cc3c[nH]c4ccccc34)C(=O)O)C2=O)c2ccccc12 | 2.11 (≈ 0.997 µg/mL) | Active | Non-Toxic | Non-Toxic | 11 | Active | – | 5.2 (≈ 2.46 µg/mL)
Oc1cc(Cl)ccc1Oc1ccc(Cl)cc1Cl [TRICLOSAN] | 8.63 (≈ 2.5 µg/mL) | – | – | – | 6.1 | – | – | –
CCCCC(C(=O)O)N1C(=O)/C(=C/c2ccc(N(C)C)c3ccccc23)SC1=S (racemic) | 2.33 (≈ 0.999 µg/mL) | – | – | – | 24.4 | Active | – | –
O=C(O)[C@H](Cc1c[nH]c2ccccc12)N1C(=O)/C(=C/c2ccc(Cl)cc2)SC1=S | 21.1 (≈ 9.32 µg/mL) | Active | Non-Toxic | Non-Toxic | 19.7 | Active | – | –
CN(C)c1ccc(/C=C2\SC(=S)N([C@@H](Cc3c[nH]c4ccccc34)C(=O)O)C2=O)c2ccccc12 | 1.99 (≈ 0.998 µg/mL) | Active | Non-Toxic | Non-Toxic | 19.1 | Active | – | –
CCN(CC)c1ccc(/C=C2\SC(=S)N([C@@H](CC(C)C)C(=O)O)C2=O)cc1 | 2.46 (≈ 1 µg/mL) | Active | Non-Toxic | Non-Toxic | 22.4 | Active | – | –
CN(C)c1ccc(/C=C2\SC(=S)N([C@@H](Cc3c[nH]c4ccccc34)C(=O)O)C2=O)cc1 (stereo in doubt; 24) [listing 1 of 2 here] | – | Active | – | – | – | Active | – | –
CN(C)c1ccc(/C=C2\SC(=S)N([C@@H](Cc3c[nH]c4ccccc34)C(=O)O)C2=O)cc1 (stereo in doubt; 24) [listing 2 of 2 here] | – | – | Non-Toxic | Non-Toxic | 14.7 | – | 2.08 (≈ 0.939 µg/mL) | –
CC(C)CC(N1C(=O)/C(=C/c2ccc(N(C)C)c3ccccc23)SC1=S)P(=O)(O)O (configuration not stated) | 21.6 (≈ 10 µg/mL) | Active | Non-Toxic | Non-Toxic | 19.1 | Active | – | –
Cc1ccc(/C=C2\SC(=S)N([C@@H](Cc3c[nH]c4ccccc34)C(=O)O)C2=O)c2ccccc12 | 0.21 (≈ 0.0992 µg/mL) | Active | Non-Toxic | Non-Toxic | 8.7 | Active | – | 2.6 (≈ 1.23 µg/mL)
CN(C)c1ccc(/C=C2\SC(=S)N([C@@H](Cc3c[nH]c4ccccc34)C(=O)O)C2=O)cc1 (stereo in doubt; 12) [listing 2 of 2 here] | – | – | – | – | – | Active | – | –
CCCc1ccc(/C=C2\SC(=S)N([C@H](Cc3c[nH]c4ccccc34)C(=O)O)C2=O)cc1 | 55.5 (≈ 25 µg/mL) | Active | Non-Toxic | Non-Toxic | 13 | Active | – | –
